In the library only some 0.79% were active in any assay of this set; here they are far more common.
hIAP activ: human IAP activation; P09923; AID 2524; activation factor at 10 µM; purified human IAP, CDP-Star luminescence, 30 min; hits give high values; 1 = vehicle-only enzyme, 0 = enzyme-free background; actives 0.16% (n = 330,000);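 active = activation factor of the enzyme at least 2-fold when tested at 20 µM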
Target sequence (P09923 whole entry, looked up): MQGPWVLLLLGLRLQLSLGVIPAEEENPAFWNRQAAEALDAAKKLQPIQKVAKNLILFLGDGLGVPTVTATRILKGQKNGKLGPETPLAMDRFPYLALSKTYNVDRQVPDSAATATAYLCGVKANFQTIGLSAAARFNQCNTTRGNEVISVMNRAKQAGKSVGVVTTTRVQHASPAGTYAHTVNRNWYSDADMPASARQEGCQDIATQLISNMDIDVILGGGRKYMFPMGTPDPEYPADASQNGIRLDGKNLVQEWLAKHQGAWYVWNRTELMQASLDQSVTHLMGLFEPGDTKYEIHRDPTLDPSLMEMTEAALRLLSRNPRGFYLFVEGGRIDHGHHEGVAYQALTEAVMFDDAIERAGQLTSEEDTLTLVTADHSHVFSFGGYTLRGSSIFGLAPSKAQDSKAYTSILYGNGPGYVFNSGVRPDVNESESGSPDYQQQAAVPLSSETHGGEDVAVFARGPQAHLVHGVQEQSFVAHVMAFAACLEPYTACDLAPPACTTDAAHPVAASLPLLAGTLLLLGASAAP
hIAP inh: blocks human intestinal alkaline phosphatase; purified IAP, CDP-Star luminescence, 30 min; inhibition, % at 10 µM; actives 0.12% (n = 330,000); AID 2544;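 active = inhibition reaching a set limit with compound at 10 µM in the primary screen, cut at about 35% in these data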;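 also: plate controls were DMSO wells with enzyme for no effect and no-enzyme buffer wells for full effect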
bIAP inhibitor: blocks bovine intestinal alkaline phosphatase activity | 190,000 tested, under 10 active | purified bovine IAP, CDP-star luminescence, 30 min | inhibition, % at 20 µM;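 active = over 50% inhibition of intestinal alkaline phosphatase at 20 µM in the single-dose screen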
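test system = bovine IAP enzyme | medium = DEA buffer 100 mM, pH 9.8, with MgCl2 1.0 mM, ZnCl2 0.02 mM | detection = luminescence | dosing = single compound dose of 20 µM, 2% DMSO final | incubation = 30 min reaction at room temperature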
bIAP activator: increases bovine intestinal alkaline phosphatase activity | purified bovine IAP, CDP-star luminescence, 30 min; hits give high values; fold of DMSO-control signal, blank-subtracted | AID 1016 | actives 0.17% (n = 200,000) | activation factor at 20 µM;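 active = activation factor of 2 or more at 20 µM, a signal rise over negative controls twice the positive control's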
mIAP act: mouse IAP activation; muIAP, CDP-Star luminescence, 30 min; hits give high values; 1 = vehicle-only enzyme signal, 0 = enzyme-free wells; activation factor at 10 µM; actives 0.24% (n = 330,000); AID 2805;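 active = activation factor of at least 2 at 20 µM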
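Assay system: mouse IAP enzyme; Reagent: CDP-Star chemiluminescent phosphatase substrate; Compound: DMSO-dissolved test compounds; Incubation: 30 min, room temperature; Technique: luminescence from enzymatic CDP-Star hydrolysis; Controls: DMSO-only wells and no-enzyme negative control.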
mIAP block: mouse IAP inhibition; purified mouse IAP, CDP-Star luminescence, 30 min; inhibition, % at 10 µM; actives 0.2% (n = 330,000); AID 2806;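 active = inhibition of at least 40% at 10 µM in the primary screen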;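 also: plate controls were DMSO with enzyme for no effect and no enzyme wells for full effect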
mIAP inh confirm: mouse IAP inhibition confirmation | purified mouse IAP, CDP-Star luminescence, 30 min | AID 434971 | inhibition, % at 10 µM | actives 4.7% (n = 11,000) | shares compounds with mIAP block;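 active = inhibition of at least 40% at 10 µM in either of the two replicates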;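 also: plate controls were DMSO wells with enzyme for no effect and buffer wells lacking enzyme for full effect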
* hit, by the source's call; i = inactive; nt = not tested or not shown.

SMILES	hIAP activ	hIAP inh	bIAP inhibitor	bIAP activator	mIAP act	mIAP block	mIAP inh confirm
O=C(O)CC(NC(=O)Cc1ccccc1)c1cc([N+](=O)[O-])ccc1Cl (stereo unspecified)	1	-5	10	0.9	1	-1	nt
CC(=O)NN1C(=O)/C(=C/c2ccc(Br)o2)SC1=S	1	-3	17	0.8	0.33	67*	75*
COc1ccc(NC(=O)NC(C)c2ccc3c(c2)OCO3)cc1OC (stereo unspecified)	1	0	nt	nt	1.1	-10	nt
CC1=C(C#N)c2nc(N)c(C#N)c(C)c2/C1=C\c1ccc(OCC(=O)O)c(Cl)c1	0.96	4	nt	nt	0.73	27	nt
CCN1CCN(C(c2cccs2)C(C)NC(=S)Nc2cc(C)ccc2C)CC1 (stereo unspecified)	0.98	2	nt	nt	1.1	-10	nt
CC(C)COc1ccc(C(=O)NNC(=O)c2ccc(=O)[nH]c2)cc1	1.2	-18	nt	nt	1.1	-5	nt
CCOC(=O)C1=C(C)N=c2s/c(=C/c3cccc([N+](=O)[O-])c3O)c(=O)n2C1c1ccc(OC)cc1OC (stereo unspecified)	1	-4	nt	nt	0.57	43*	44*
COc1ccc(S(=O)(=O)Nc2ccc(O)c(Sc3ncn[nH]3)c2)cc1	1.1	-13	-9	1.1	0.37	63*	72*
CC(=O)c1ccc2c(c1)C1C=CCC1C(C(=O)O)N2 (stereo unspecified)	0.88	12	-7	1.1	0.53	47*	59*
Cc1ccc(NS(=O)(=O)c2cccc(C(=O)NCC3CCCO3)c2)cc1 (stereo unspecified)	0.97	2	nt	nt	0.94	6	nt
CC(C)(Oc1ccc(Cl)cc1)C(=O)NC1CC1	0.86	14	nt	nt	1	-2	nt
N#CC1=C(N)n2c(s/c(=C\c3ccco3)c2=O)=C(C#N)C1c1ccco1 (stereo unspecified)	0.87	13	6	0.9	0.32	68*	88*
O=C1CNC(=S)N1CCc1ccc(O)c(O)c1	0.86	14	nt	nt	0.23	77*	81*
Cc1ccc(S(=O)(=O)N2CCC(C(=O)OCc3ccc([N+](=O)[O-])cc3)CC2)cc1	0.97	3	20	0.8	0.81	19	nt
O=C(Nc1cccc(Cl)c1)Nc1cccc(Cl)c1	1.1	-9	-16	1.2	2.6*	-163	-221
Cc1cccc(-n2ncc3c(NCc4ccco4)ncnc32)c1	1	-2	8	0.9	1.1	-12	nt
CCOc1ccccc1CNC(=O)CCNS(=O)(=O)c1ccc2[nH]c(=O)oc2c1	0.82	18	nt	nt	0.39	61*	77*
O=C1CC(c2ccco2)CC(O)=C1C=Nc1cc(Cl)ccc1Cl (stereo unspecified)	0.98	2	-2	1	0.6	40	nt
CCn1c(SCC(=O)c2ccc(O)c(O)c2)nnc1-c1ccccc1OC	1	-1	20	0.8	0.56	44*	63*
Cc1ccc(NS(=O)(=O)c2ccc3[nH]c(=O)oc3c2)cc1Cl	0.93	8	nt	nt	0.8	20	nt
C[C@H](CO)N1C[C@H](C)[C@@H](CN(C)S(=O)(=O)c2ccc(F)cc2)Oc2ccc(NC(=O)NC3CCCCC3)cc2C1=O	1.3	-27	nt	nt	4.2*	-317	-120
Cc1ccc(N2C(=O)N(CC(=O)Nc3ccc(F)c(F)c3)C(=O)C2C)cc1 (stereo unspecified)	0.9	10	nt	nt	0.96	4	nt
C/C(=N\NC(=O)c1cc(O)cc(O)c1)c1ccc(NC(=O)Cc2ccccc2)cc1	1	-3	nt	nt	0.49	50*	57*
Cn1cc(C(=O)Nc2ccc(Cl)cc2)c(C(F)(F)F)n1	1	0	12	0.9	0.95	5	nt
COC(=O)c1ccc(NC(=S)NCCc2cccc(C)c2)cc1	1.1	-9	34	0.7	1.9	-94	nt
SMILES	hIAP activ	hIAP inh	bIAP inhibitor	bIAP activator	mIAP act	mIAP block	mIAP inh confirm
O=C(NNC(=O)c1cc2cc(Br)ccc2oc1=O)c1ccc(O)cc1O	1.1	-5	31	0.7	0.23	77*	82*
COc1ccc(CCNC(=O)CCCCC(=O)NCCc2ccc(OC)cc2)cc1	0.98	2	nt	nt	0.9	10	nt
O=[N+]([O-])c1ccc(Cl)c2c1C1C=CCC1C(c1ccccn1)N2 (stereo unspecified)	0.97	3	18	0.8	0.81	19	nt
O=C1/C(=C/c2ccco2)SC(=S)N1C1CCS(=O)(=O)C1 (stereo unspecified)	1.3	-31	-22	1.2	0.33	67*	71*
CC(=O)Nc1ccc(NC(=O)Nc2ccc(C)c(C)c2)cc1	0.79	22	-5	1.1	1.2	-20	nt
O=[N+]([O-])c1ccc(/C=N/NC(=S)Nc2ccccc2C(F)(F)F)o1	1.1	-5	27	0.7	0.68	32	nt
O=C(Nc1cccc(C(F)(F)F)c1)NC1CCCCC1	1.4	-36	12	0.9	2.5*	-150	-110
O=C(O)c1cc(-c2ccco2)[nH]n1	1.1	-5	-3	1	0.31	69*	68*
O=C(Nc1ccccc1-c1ccccc1)NC1CC2CCCC(C1)N2Cc1ccc(F)cc1 (stereo unspecified)	1.8	-85	-483	5.8*	5*	-405	-270
CCCCN(C(=O)c1ccc(S(=O)(=O)N2CCCC2)cc1)C1CCS(=O)(=O)C1 (stereo unspecified)	1.1	-10	nt	nt	0.98	2	nt
CCNC(=O)COC(=O)c1ccc(-c2nc3ccccc3s2)s1	1.1	-5	-10	1.1	1.1	-8	nt
Cc1ccc(C)c(NS(=O)(=O)c2ccc3[nH]c(=O)oc3c2)c1	1.1	-7	-6	1.1	0.16	84*	89*
COc1ccc(OCCNC(=O)Nc2cc(F)c(F)cc2Cl)cc1	1.1	-11	-5	1.1	1.9	-86	nt
O=c1c2c3c(sc2[nH]c(=S)n1Cc1ccco1)CCC3	0.99	1	nt	nt	0.41	59*	64*
Nc1nc(N)c2[nH]c(-c3ccccc3)nc2n1	0.88	12	nt	nt	0.92	8	nt
CCn1c(C)c(Br)c(=O)c(C(=O)OC)c1-c1ccc(Cl)cc1	0.98	2	nt	nt	0.99	1	nt
O=C(CNc1cccc2ccccc12)N/N=C/C=C/c1ccco1	0.9	10	14	0.9	0.39	61*	59*
COC(=O)c1cc(O)cc(OC)c1Oc1cc(C)cc(O)c1C(=O)O	0.95	5	nt	nt	0.47	53*	67*
CCOc1ncccc1C(=O)OCC(=O)NC(=O)c1ccccc1	1	-4	nt	nt	1.1	-10	nt
